Our source for the IC50, pKa and logP values is ChEMBL document CHEMBL1137223, “Antileishmanial pyrazolopyridine derivatives: synthesis and structure-activity relationship analysis” (J Med Chem, 2004).

“And” between values parts separate entries of the source, which are not always exact repeats. Equal values may be shown once.

One data set concerns Leishmania amazonensis. Nature of the data set: Tested for growth inhibitory activity against Leishmania amazonensis promastigotes. It is filed as functional, organism-based. The method, boiled down:
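L. amazonensis promastigotes (MHOM/BR/77/LTB0016), grown at 25 °C in LIT medium with 10% heat-inactivated FCS, harvested late log phase, adjusted to 4×10^6/mL. Drugs in DMSO (≤1.6% v/v) at 160 to 5 μg/mL; 24 h incubation; parasites counted in Neubauer chamber; inhibition versus DMSO and untreated controls; IC50 by linear regression of inhibition against log concentration.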

Data set [1] is described as follows: pKa was determined. In kind it is physicochemical.
Data set [2] in a line: Partition coefficient (logP). It is filed as physicochemical. The settings on record: octanol/water. The procedure, abridged:
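Shake-flask octanol/aqueous buffer pH 7.4 partition; compound stock 4 × 10^-3 M in 1,4-dioxane; phases shaken 1 h at 25.0 ± 0.1 °C, centrifuged 15 min; both layers read by UV at λmax 320–354 nm; three replicates. P taken as quotient of buffer and octanol concentrations. Some values instead calculated from unsubstituted parent log P plus hydrophobic fragmental constants (log PX = log PH + πX).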

In general, IC50 refers to the concentration at which inhibition is half-maximal. Lower therefore signals inhibition by little substance. Broadly, the pKa is the pH at which an ionisable group is half protonated. Read a low pKa as a stronger acid or weaker base. In general, logP refers to the decadic logarithm of the partition coefficient of the neutral form, usually between octanol and water. Lower therefore signals lower lipophilicity. Consider `CCOC(=O)c1cnc2c(c(C)nn2C)c1Nc1cccc([N+](=O)[O-])c1`, for which the half-maximal inhibitory concentration (IC50) in the data set on Leishmania amazonensis is 6.11 µg/mL and 17.2 µM. The molecule further displayed a pKa in data set [1] of 8.38. This molecule gave a lipophilicity (logP) in data set [2] of 0.68.

As to `CCOC(=O)c1cnc2c(c(C)nn2C)c1Nc1ccc(C)cc1`, the IC50 in the data set on Leishmania amazonensis is 10.6 µg/mL and 32.6 µM. In data set [1], this molecule displayed a pKa of 8.61. In data set [2], the log partition coefficient (logP) came out at 1.52.

As for `CCOC(=O)c1cnc2c(c(C)nn2C)c1Nc1ccc(O)cc1`, the IC50 with Leishmania amazonensis is 1.37 µg/mL and 4.2 µM. In data set [1], the pKa came out at 9.98. In data set [2], this molecule displayed a log partition coefficient (logP) of 1.14.

`CCOC(=O)c1cnc2c(c(-c3ccccc3)nn2-c2ccccc2)c1Nc1ccc(O)cc1`: in the data set with Leishmania amazonensis, the 50% inhibitory concentration (IC50) was 0.34 µg/mL and 750 nM. The molecule further registered a log partition coefficient (logP) in data set [2] of 3.09.

`CCOC(=O)c1cnc2c(c(C)nn2C)c1Nc1ccccc1`: in the data set on Leishmania amazonensis, the IC50 was 30.7 µg/mL and 98.9 µM. This molecule also yielded a pKa in data set [1] of 8.23. The molecule further displayed a lipophilicity (logP) in data set [2] of 0.96.

As to `CCOC(=O)c1cnc2c(c(C)nn2C)c1Nc1ccc(Br)cc1`, the IC50 with Leishmania amazonensis was 4.57 µg/mL and 11.7 µM. For the same molecule, the pKa in data set [1] turned out to be 8.39. The lipophilicity (logP) in data set [2] was found to be 1.82.

With `CCOC(=O)c1cnc2c(c(C)nn2C)c1Nc1ccc(Cl)cc1`, the IC50 in the data set with Leishmania amazonensis is 1.34 µg/mL and 3.89 µM. The molecule also gave a pKa in data set [1] of 7.98. Also, the log partition coefficient (logP) in data set [2] was found to be 1.32.

In the case of `CCOC(=O)c1cnc2c(c(C)nn2C)c1Nc1cccc(OC)c1`, the IC50 in the data set on Leishmania amazonensis was 7.45 µg/mL and 21.9 µM. The molecule also registered a pKa in data set [1] of 7.64. The same molecule came in with a logP in data set [2] of 0.94.

As for `CCN(CC)Cc1cc(Nc2ccnc3cc(Cl)ccc23)ccc1O.Cl`, the IC50 in the data set on Leishmania amazonensis was 0.34 µg/mL and 950 nM.

Take `CCOC(=O)c1cnc2c(c(C)nn2C)c1Nc1cccc(C)c1`: the IC50 with Leishmania amazonensis is 4.82 µg/mL and 14.9 µM. Besides, in data set [1], the pKa turned out to be 7.06. The logP in data set [2] came out at 2.27.

With `CCOC(=O)c1cnc2c(c(C)nn2C)c1Nc1cccc(Cl)c1`, the 50% inhibitory concentration (IC50) in the data set with Leishmania amazonensis was 4.79 µg/mL and 13.9 µM. Besides, in data set [1], the pKa stood at 9.05. In addition, the logP in data set [2] is 1.67.

In the case of `CCOC(=O)c1cnc2c(c(-c3ccccc3)nn2-c2ccccc2)c1Nc1ccc(O)c(CN(CC)CC)c1`, the IC50 in the data set on Leishmania amazonensis is 0.06 µg/mL and 120 nM. The molecule further showed a log partition coefficient (logP) in data set [2] of 3.45.

As for `CCOC(=O)c1cnc2c(c(C)nn2C)c1Nc1ccc([N+](=O)[O-])cc1`, the IC50 with Leishmania amazonensis is 114 µg/mL and 321 µM. Also, the pKa in data set [1] came to 8.8. Further, the logP in data set [2] was 0.68.

With `CCOC(=O)c1cnc2c(c(C)nn2C)c1Nc1ccc(OC)cc1`, in the data set with Leishmania amazonensis, the IC50 was 10.9 µg/mL and 32 µM. The pKa in data set [1] came out at 8.07. Also, the lipophilicity (logP) in data set [2] stood at 0.94.

For the molecule `CCOC(=O)c1cnc2c(c(C)nn2C)c1Nc1ccc(F)cc1`, in the data set with Leishmania amazonensis, the IC50 is 12.8 µg/mL and 39 µM. In addition, the pKa in data set [1] is 8.14. This molecule displayed a logP in data set [2] of 0.7.

On to `CCOC(=O)c1cnc2c(c(C)nn2-c2ccccc2)c1Nc1ccc(O)c(CN(CC)CC)c1`, for which the IC50 with Leishmania amazonensis was 0.18 µg/mL and 390 nM. The same molecule returned a logP in data set [2] of 2.05.

Regarding `CCOC(=O)c1cnc2c(c(C)nn2-c2ccccc2)c1Nc1ccc(O)cc1`, in the data set with Leishmania amazonensis, the IC50 was 0.21 µg/mL and 550 nM. For the same molecule, in data set [2], the logP was 1.69.

Turning to `N=C(N)c1ccc(OCCCCCOc2ccc(C(=N)N)cc2)cc1.O=S(=O)(O)CCO`, in the data set on Leishmania amazonensis, the IC50 was 0.27 µg/mL and 460 nM.
